From ChEMBL document CHEMBL1124297, “7-Aminoquinolines. A novel class of agents active against herpesviruses” (J Med Chem, 1988)
In brackets after ≈: the same amount, converted by molar mass.

Columns and labels:
Human alphaherpesvirus 1 [1] = assay: Inhibitory activity against herpes simplex virus type-1 (HSV-1) replication in KB cells; format: functional, organism-based; details: Human alphaherpesvirus 1, KB
How it was run: (§1)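 HSV-1 (HF strain)-infected KB cells were treated in duplicate for 20 h with five or six half-log dilutions of compound. The disrupted cultures were serially diluted onto BHK 21/4 cells, and titers were determined by counting macroscopic plaques. I50 came from linear regression of log concentration versus % inhibition of viral replication. Each assay included 10 µg/mL ara-A as positive control, and a set was rejected if ara-A deviated by more than 1.5 SD.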

Human alphaherpesvirus 1 [2] = assay: In vitro therapeutic index as ratio of cytotoxicity to inhibition of viral replication; format: organism-based; details: human alphaherpesvirus 1, in vitro; read-out: Therapeutic index
How it was run: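 Ratio of the cytotoxicity I50 to the HSV-1 replication I50, rounded to the nearest whole number. Cytotoxicity I50 was the mean of four I50 values (Lowry protein, 3H-amino acid uptake, diphenylamine DNA, [3H]thymidine uptake) in uninfected KB cells after 20 h. Replication I50 was from plaque titers of infected KB cultures after 20 h.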

Human alphaherpesvirus 1 [3] = assay: Inhibitory activity against herpes simplex virus type-1 (HSV-1) replication in infected KB cells; format: functional, organism-based; details: Human alphaherpesvirus 1, KB; how it was run: as §1
KB (Homo sapiens) = assay: In vitro cytotoxicity in uninfected KB cells; Low drug solubility

| Structure (SMILES) | IC50 (Human alphaherpesvirus 1 [1]) | selectivity ratio (Human alphaherpesvirus 1 [2]) | IC50 (Human alphaherpesvirus 1 [3]) | IC50 (KB (Homo sapiens)) |
| --- | --- | --- | --- | --- |
| CN(C)c1ccc2ccc(N)nc2c1 | 2 µg/mL (≈ 10.7 µM) | 5 |  |  |
| Nc1ncnc2c1ncn2[C@@H]1O[C@H](CO)[C@@H](O)[C@@H]1O [VIDARABINE] | 5.6 µg/mL (≈ 21 µM) | 7 |  |  |
| CC(=O)Nc1ccc2c(C)ccnc2c1 | 31 µg/mL (≈ 155 µM) | 7 |  |  |
| Cc1cn([C@@H]2O[C@H](CO)[C@@H](O)[C@@H]2O)c(=O)[nH]c1=O | 0.6 µg/mL (≈ 2.32 µM) | 833 |  |  |
| Nc1ccc2ccc(N)nc2c1 | 10 µg/mL (≈ 62.8 µM) |  |  |  |
| Cc1ccnc2cc(N)ccc12 | 40 µg/mL (≈ 253 µM) | 2 |  |  |
| CN(C)c1ccc2ccc(O)nc2c1 | 30 µg/mL (≈ 159 µM) | 5 |  |  |
| Nc1nc2c(ncn2COCCO)c(=O)[nH]1 [ACYCLOVIR] | 2.6 µg/mL (≈ 11.5 µM) | > 38 |  |  |
| Cc1cc(N(C)C)c2ccc(N(C)C)cc2n1 | 9 µg/mL (≈ 39.2 µM) | 2 |  |  |
| Cc1c(O)nc2cc(N(C)C)ccc2c1O |  | 3 | 29 µg/mL (≈ 133 µM) |  |
| O=C(O)P(=O)(O)O [FOSCARNET] | 189 µg/mL (≈ 1500 µM) | 8 |  |  |
| Cc1cc(N(C)C)nc2cc(N)ccc12 | 6 µg/mL (≈ 29.8 µM) | 2 |  |  |
| CC(=O)Nc1ccc2c(C)cc(N(C)C)nc2c1 | 18 µg/mL (≈ 74 µM) | 6 |  |  |
| CNc1cc(C)nc2cc(N(C)C)ccc12 | 6 µg/mL (≈ 27.9 µM) | 2 |  |  |
| CCN(CC)CCCC(C)Nc1ccnc2cc(Cl)ccc12 (stereo not given) [CHLOROQUINE] | 27 µg/mL (≈ 84.4 µM) | 3 |  |  |
| CN(C)c1ccc2ccc(N(C)C)nc2c1 | 6 µg/mL (≈ 27.9 µM) | 3 |  |  |
| CNc1ccc2ccc(N(C)C)cc2n1 | 11 µg/mL (≈ 54.7 µM) | 2 |  |  |
| CC(=O)Nc1ccc2c(C)cc(Cl)nc2c1 | 21 µg/mL (≈ 89.5 µM) | 4 |  |  |
| Cc1c(N(C)C)nc2cc(N(C)C)ccc2c1Cl | 49 µg/mL (≈ 186 µM) |  |  | > 32 µg/mL |
| CN(C)c1ccc2c(N(C)C)cc(N(C)C)nc2c1 | 5 µg/mL (≈ 19.4 µM) | 4 |  |  |
| Cc1cc(N)nc2cc(N)ccc12 | 4 µg/mL (≈ 23.1 µM) | 7 |  |  |
| Cc1c(Cl)nc2cc(N(C)C)ccc2c1Cl | 13 µg/mL (≈ 51 µM) | 2 |  | > 32 µg/mL |
| Cc1cc(Cl)c2ccc(N(C)C)cc2n1 | 7 µg/mL (≈ 31.7 µM) | 3 |  |  |
| CN(C)c1ccc2ccc(N)cc2n1 | 51 µg/mL (≈ 272 µM) | 3 |  |  |
| Cc1cc(Cl)nc2cc(N)ccc12 | 53 µg/mL (≈ 275 µM) | 3 |  |  |
| CCC(=O)C(CCCCCCOc1ccc(OC)cc1Cl)C(=O)CC [ARILDONE] | 11 µg/mL (≈ 29.8 µM) | 7 |  |  |
| CC(=O)Nc1ccc2c(C)cc(N)nc2c1 | 10 µg/mL (≈ 46.5 µM) | 3 |  |  |
| Cc1ccc2ccc(N(C)C)cc2n1 | 4.5 µg/mL (≈ 24.2 µM) | 9 |  |  |
| Cc1cc(O)c2ccc(N(C)C)cc2n1 | 23 µg/mL (≈ 114 µM) | 19 |  |  |
| Cc1cnc2cc(N(C)C)ccc2c1 | 7.6 µg/mL (≈ 40.8 µM) | 9 |  |  |
